The source of these data is publication PMC3913000 (Nature chemical biology, 2013).

Entries after “also recorded” stand apart in the source; their conditions may differ.

One assay has as its target IgE. Particulars: read-out: Kd for IgE (nucleotide-binding site ligand); cited from earlier work.
The test system of a further assay is RBL cells. The experiment in a line: Inhibition of allergen-induced RBL mast cell degranulation. Format: cell-based, rat. The conditions noted are these: equimolar IgE^DNP and IgE^dansyl; 500 nM HtTA [dansyl2NF2].
The test system of the next assay is IgE^dansyl. Nature of the assay: Fluorescence quenching assay, hapten binding to IgE^dansyl. The conditions noted are these: dansyl-IgE^dansyl versus NF-IgE^DNP. Put shortly:
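Monovalent hapten titrated into 10 nM IgE in PBS. Binding read as quenching of IgE tryptophan fluorescence at 335 nm, which occurs only when hapten and IgE are in proximity (<10 nm). Monovalent binding constants were derived from the quenching. At least triplicate.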

The term Kd denotes the constant that tells how readily two partners part at equilibrium. For `O=C(O)CCCc1c[nH]c2ccccc12` [IBA, indole-3-butyric acid], the Kd at IgE was 4.5 ± 0.6 µM. Besides, the “inhibition of HtTA [dansyl2NF2]-induced degranulation” value with RBL cells is reported as “did not inhibit degranulation; also recorded: no inhibition of mast cell degranulation was observed”.
Take dansyl: in the assay with IgE^dansyl, the “difference in affinity between dansyl-IgE^dansyl and NF-IgE^DNP pairs” value was 760 fold.
